Laboratory results: ChEMBL document CHEMBL1128716, “4,5-Dihydro-3-(methanesulfonamidophenyl)-1-phenyl-1H-2,4-benzodiazepines: a novel class III antiarrhythmic agents” (J Med Chem, 1995)
Calls of active or inactive are those of the source.

Key:
[1] = species on record: Oryctolagus cuniculus; assay: In vitro concentration at which cardiac refractoriness in rabbit is increased by 20 ms; type: functional; settings: Heart
In short: (§1)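 Isolated hearts stimulated at twice threshold (1 mA minimum), equilibrated 45 min. ERP determined by scanning diastole with a single premature stimulus after 15 min at each of five cumulative concentrations. EC20 is the concentration raising ERP by 20 ms, estimated by linear regression of concentration–response data, in nM; n = 3–5 hearts.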

[2] = species on record: Oryctolagus cuniculus; assay: In vitro concentration at which cardiac refractoriness in rabbit (ERP-effective refractory period) is increased by 20 ms; inactive at 1000; type: functional; settings: Heart; in short: as §1
[3] = system: Canis familiaris; assay: Maximum increase in ERP(ms) after oral dose of the compound( 0.3 mg/kg) in mongrel dogs at a basic cycle […].; type: functional, Canis lupus familiaris
In short: (§2)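 Conscious instrumented dogs, at least 7 days after surgery, suspended in slings during normal sinus rhythm. After three baseline ERP measurements, 0.3 mg/kg given orally by gastric lavage. ERP taken every 15 min for 3 h with pacing at basic cycle lengths of 500, 400 and 250 ms. Value is the maximum ERP increase over that interval, mean ± SEM.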

[4] = (§3) Displacement of [3H]BTX from sodium channel; parameters: species or system Canis lupus familiaris
In short: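 Canine cardiac sarcolemma vesicles (50 μg protein) incubated with 5 nM [3H]BTX-B, 60 min at 37 °C, triplicate. Nonspecific binding with 0.3 mM veratridine. Filtration read-out; IC50 in μM.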

[5] = target: Sodium channel protein type 5 subunit alpha (Homo sapiens, UniProt Q14524); assay: Blockade of Na+ current in frog oocytes expressing human cardiac sodium channel (HH1); type: cell-based, Oocyte
Chain of Sodium channel protein type 5 subunit alpha (Q14524 whole entry): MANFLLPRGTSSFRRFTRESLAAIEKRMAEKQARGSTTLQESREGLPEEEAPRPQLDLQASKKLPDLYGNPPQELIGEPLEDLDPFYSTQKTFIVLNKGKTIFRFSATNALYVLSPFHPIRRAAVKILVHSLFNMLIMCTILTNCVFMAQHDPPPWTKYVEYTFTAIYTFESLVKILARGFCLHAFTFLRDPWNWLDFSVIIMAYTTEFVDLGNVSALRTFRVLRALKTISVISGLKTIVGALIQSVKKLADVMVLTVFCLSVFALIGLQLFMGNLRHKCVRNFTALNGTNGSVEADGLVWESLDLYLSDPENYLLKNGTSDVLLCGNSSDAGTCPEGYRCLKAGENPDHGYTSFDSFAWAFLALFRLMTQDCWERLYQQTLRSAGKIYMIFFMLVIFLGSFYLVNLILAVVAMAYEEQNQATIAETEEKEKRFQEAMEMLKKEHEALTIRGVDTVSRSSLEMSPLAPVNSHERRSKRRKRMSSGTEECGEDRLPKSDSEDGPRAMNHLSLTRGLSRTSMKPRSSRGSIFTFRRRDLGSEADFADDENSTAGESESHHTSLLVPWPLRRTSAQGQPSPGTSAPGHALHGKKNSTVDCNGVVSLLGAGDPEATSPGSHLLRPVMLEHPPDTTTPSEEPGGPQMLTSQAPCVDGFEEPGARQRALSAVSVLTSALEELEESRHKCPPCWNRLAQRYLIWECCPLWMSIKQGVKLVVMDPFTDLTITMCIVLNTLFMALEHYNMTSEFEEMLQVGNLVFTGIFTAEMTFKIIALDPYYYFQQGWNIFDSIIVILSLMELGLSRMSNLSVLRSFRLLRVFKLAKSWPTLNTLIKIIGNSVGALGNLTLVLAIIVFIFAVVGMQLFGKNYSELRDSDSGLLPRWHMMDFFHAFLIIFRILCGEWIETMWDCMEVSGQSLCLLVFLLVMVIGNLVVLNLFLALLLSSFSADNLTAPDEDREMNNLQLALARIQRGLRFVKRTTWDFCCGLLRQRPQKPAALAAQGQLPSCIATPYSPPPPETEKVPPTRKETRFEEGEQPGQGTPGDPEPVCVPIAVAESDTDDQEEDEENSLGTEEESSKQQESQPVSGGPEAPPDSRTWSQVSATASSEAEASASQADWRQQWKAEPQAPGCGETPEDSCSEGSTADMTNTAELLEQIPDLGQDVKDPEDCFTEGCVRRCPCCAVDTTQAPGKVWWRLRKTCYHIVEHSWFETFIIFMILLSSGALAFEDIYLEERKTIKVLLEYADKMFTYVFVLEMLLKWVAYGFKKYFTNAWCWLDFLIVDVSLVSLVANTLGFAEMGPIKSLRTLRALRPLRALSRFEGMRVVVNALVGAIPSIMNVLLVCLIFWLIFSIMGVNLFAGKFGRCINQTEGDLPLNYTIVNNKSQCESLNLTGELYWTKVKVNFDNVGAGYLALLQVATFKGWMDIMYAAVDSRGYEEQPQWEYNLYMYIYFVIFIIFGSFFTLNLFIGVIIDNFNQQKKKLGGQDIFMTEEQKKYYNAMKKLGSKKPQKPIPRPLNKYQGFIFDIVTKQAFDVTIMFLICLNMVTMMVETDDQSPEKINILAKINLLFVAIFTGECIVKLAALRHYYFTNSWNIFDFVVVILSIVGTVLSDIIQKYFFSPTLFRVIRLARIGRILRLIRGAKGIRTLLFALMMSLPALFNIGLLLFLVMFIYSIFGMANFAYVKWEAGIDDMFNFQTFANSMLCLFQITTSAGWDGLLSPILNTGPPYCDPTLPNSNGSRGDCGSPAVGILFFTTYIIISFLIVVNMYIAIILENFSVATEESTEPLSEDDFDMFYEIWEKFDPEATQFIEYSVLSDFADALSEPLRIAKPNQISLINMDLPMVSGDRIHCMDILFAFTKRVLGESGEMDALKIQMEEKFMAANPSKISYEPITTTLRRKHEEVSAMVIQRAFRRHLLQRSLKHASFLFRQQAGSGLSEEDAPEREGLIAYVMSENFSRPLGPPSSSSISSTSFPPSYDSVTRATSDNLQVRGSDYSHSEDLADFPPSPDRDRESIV
In short: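 HH1 transcripts injected into Xenopus laevis oocytes, incubated at room temperature 24–72 h. Two-microelectrode voltage clamp (3 M KCl electrodes), bath NaCl 140, KCl 2, CaCl2 1.8, MgCl2 1, HEPES 5 mM, pH 7.5, 21–23 °C. Holding −100 mV; peak current at the I–V maximum measured before and after test agent; IC50 in μM.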

[6] = Displacement of [3H]D-888 from canine cardiac calcium channel; type: tissue-based, Canis lupus familiaris, Heart
In short: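 Canine cardiac sarcolemma vesicles (50 μg protein) with 5 nM [3H]D888 in 50 mM Tris-HCl pH 7.4, 0.1% BSA, 90 min at 25 °C, triplicate. Nonspecific binding defined with 31.6 μM (S)-verapamil. Bound ligand collected by filtration on polyethylenimine-treated filters; IC50 in μM.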

[7] = system: Canis familiaris; assay: Maximum increase in ERP(ms) after oral dose of the compound( 0.3 mg/kg) in mongrel dogs at a basic cycle length of 250 ms.; type: functional, Canis lupus familiaris; in short: as §2
[8] = system: Canis familiaris; assay: Maximum increase in ERP(ms) after oral dose of the compound( 0.3 mg/kg) in mongrel dogs at a basic cycle length of 500 ms.; type: functional, Canis lupus familiaris; in short: as §2
[9] = system: Canis familiaris; assay: Maximum increase in ERP(ms) after oral dose of the compound( 0.3 mg/kg) in mongrel dogs at a basic cycle length of 400 ms.; type: functional, Canis lupus familiaris; in short: as §2
[10] = as §3
[11] = system: Canis familiaris; assay: The orally dosed values in animals (0.3 mg/kg) represent the maximum increase in ERP observed over a 3 hour interval. Pacing was done at basic cycle lengths of 500 ms.; type: functional, Canis lupus familiaris; in short: as §2
[12] = system: Canis familiaris; assay: Prolongation of ERP(effective refractory […]) in mongrel dogs over a 3 hour interval following oral administration (0.3 mg/kg), pacing at a basic cycle length of 400 ms.; type: functional, Canis lupus familiaris; in short: as §2
[13] = system: Canis familiaris; assay: Prolongation of ERP(effective refractory […]) in mongrel dogs over a 3 hour interval following oral administration (0.3 mg/kg), pacing at a basic cycle length of 250 ms.; type: functional, Canis lupus familiaris; in short: as §2

In the case of CCS(=O)(=O)Nc1ccc(CCC2=NC(c3ccccc3)c3ccccc3CN2C)cc1 (centres undefined), the EC20 [1] is reported as 0.1 µM.

For CN1Cc2ccccc2C(c2ccc(NS(C)(=O)=O)cc2)N=C1CCc1ccc(NS(C)(=O)=O)cc1 (centres undefined), the EC20 [2] was “inactive”.

Work on CN1Cc2ccccc2C(c2ccc(F)cc2F)N=C1CCc1ccc(NS(C)(=O)=O)cc1 (centres undefined) yielded an EC20 [1] of 0.004 µM.

Work on CSc1ccc(C2N=C(OCc3ccc(NS(C)(=O)=O)cc3)N(C)Cc3ccccc32)cc1 (centres undefined) yielded an EC20 [1] of 0.004 µM.

CSc1ccc([C@@H]2N=C(OCc3ccc(NS(C)(=O)=O)cc3)N(C)Cc3ccccc32)cc1.Cl showed an ERP observations [3] of 20, an EC20 [1] of 0.008 µM and an IC50 [4] of 3 µM. It also gave an IC50 [5] of over 30 µM, an IC50 [6] of 1.1 µM and an ERP observations [7] of 11. For the same molecule, the ERP observations [8] was 28.

CN1Cc2ccccc2[C@@H](c2ccccc2)N=C1OCc1ccc(NS(C)(=O)=O)cc1.O=C(O)/C=C/C(=O)O gave an ERP [9] of 36 ms, an EC20 [1] of 0.0015 µM and an IC50 [5] of 126 µM. For the same molecule, the IC50 [10] was 5.2 µM, the ERP [7] was 31 ms and the ERP [8] was 40 ms.

In the case of CN1Cc2ccc(NS(C)(=O)=O)cc2C(c2ccccc2)N=C1CCc1ccccc1 (centres undefined), the EC20 [1] is reported as 0.655 µM.

In the case of CN1Cc2ccccc2C(c2ccccc2)N=C1CCc1ccccc1 (centres undefined), the EC20 [1] is reported as 0.06 µM.

For CN(CCOc1ccc(NS(C)(=O)=O)cc1)CCc1ccc(NS(C)(=O)=O)cc1 [DOFETILIDE], the ERP observations [11] was 30, the ERP observations [12] was 28 and the EC20 [1] was 0.002 µM. For the same molecule, the ERP observations [13] was 21.

In the case of CSc1ccc([C@H]2N=C(OCc3ccc(NS(C)(=O)=O)cc3)N(C)Cc3ccccc32)cc1.Cl, the ERP observations [9] is reported as 33, the EC20 [1] is reported as 0.007 µM and the IC50 [4] is reported as 1 µM. The IC50 [6] was 0.7 µM, the ERP observations [7] was 28 and the ERP observations [8] was 33.

Work on CN1Cc2ccccc2C(c2ccccc2)N=C1CCc1ccc(NS(C)(=O)=O)cc1 (centres undefined) yielded an EC20 [1] of 0.02 µM.

Molecule CN1Cc2ccccc2C(c2ccc(Cl)cc2)N=C1OCc1ccc(NS(C)(=O)=O)cc1 (centres undefined) has an EC20 [1] of 0.003 µM.

With CN1Cc2ccccc2C(c2ccc(Cl)cc2)N=C1SCc1ccc(NS(C)(=O)=O)cc1 (centres undefined) the EC20 [1] was 0.0055 µM.

Work on CN1Cc2ccccc2[C@H](c2ccc(F)cc2F)N=C1CCc1ccc(NS(C)(=O)=O)cc1.Cl yielded an ERP observations [9] of 27, an EC20 [1] of 0.007 µM and an IC50 [4] of 3.6 µM. It also gave an IC50 [5] of over 100 µM, an IC50 [6] of 0.5 µM and an ERP observations [7] of 21. It also gave an ERP observations [8] of 28.

For CN1Cc2ccccc2C(c2ccc(NS(C)(=O)=O)cc2)N=C1CCc1ccccc1 (centres undefined), the EC20 [1] was 0.78 µM.

With CN1Cc2ccccc2C(c2ccccc2)N=C1CCc1ccccc1NS(C)(=O)=O (centres undefined) the EC20 [1] was 0.5 µM.

Work on CN1Cc2ccccc2[C@@H](c2ccc(Cl)cc2)N=C1OCc1ccc(NS(C)(=O)=O)cc1 yielded an EC20 [1] of 0.002 µM.

In the case of CN1Cc2c(NS(C)(=O)=O)cccc2C(c2ccccc2)N=C1CCc1ccccc1 (centres undefined), the EC20 [2] is reported as “inactive”.

With CN1Cc2ccccc2C(c2ccccc2)N=C1CCc1ccc(NS(=O)(=O)C(F)(F)F)cc1 (centres undefined) the EC20 [1] was 0.52 µM.

Work on CN1Cc2ccccc2[C@H](c2ccccc2)N=C1OCc1ccc(NS(C)(=O)=O)cc1.O=C(O)/C=C/C(=O)O yielded an ERP observations [9] of 20, an EC20 [1] of 0.004 µM and an IC50 [4] of 6.9 µM. The IC50 [5] was over 30 µM, the IC50 [6] was 0.9 µM and the ERP observations [7] was 18. It also gave an ERP observations [8] of 18.

In the case of CN1Cc2ccccc2C(c2ccccc2)N=C1OCc1ccc(NS(C)(=O)=O)cc1 (centres undefined), the EC20 [1] is reported as 0.006 µM.

In the case of CN1Cc2ccccc2C(c2ccc(NS(C)(=O)=O)cc2)N=C1OCc1ccc(NS(C)(=O)=O)cc1 (centres undefined), the EC20 [1] is reported as 0.14 µM.

In the case of CN1Cc2ccccc2[C@H](c2ccc(Cl)cc2)N=C1OCc1ccc(NS(C)(=O)=O)cc1, the EC20 [1] is reported as 0.004 µM.

CN1Cc2ccccc2C(c2ccc(Cl)cc2)N=C1CCc1ccc(NS(C)(=O)=O)cc1 (centres undefined) showed an EC20 [1] of 0.01 µM.

In the case of CN1Cc2ccccc2C(c2ccc(Cl)c(Cl)c2)N=C1OCc1ccc(NS(C)(=O)=O)cc1 (centres undefined), the EC20 [1] is reported as 0.002 µM.

Molecule COc1ccc(C2N=C(OCc3ccc(NS(C)(=O)=O)cc3)N(C)Cc3ccccc32)cc1 (centres undefined) has an EC20 [1] of 0.004 µM.

Molecule CN1Cc2ccccc2[C@@H](c2ccc(F)cc2F)N=C1CCc1ccc(NS(C)(=O)=O)cc1.Cl has an ERP observations [9] of 33, an EC20 [1] of 0.008 µM and an IC50 [4] of 2.5 µM. It also gave an IC50 [5] of over 100 µM, an IC50 [6] of 1.1 µM and an ERP observations [7] of 22. The ERP observations [8] was 33.
